Test results from PMC10823175 (Proceedings of the National Academy of Sciences of the …, 2024).
Marks after values point to notes of the source that are not given here.

What was measured:
[1] = tested on: MDA-MB-231, 4T1, MRC-5 cells; assay: Western blot of c-MYC, cyclin D1 and PARP; type: cell-based; conditions: MDA-MB-231 or 4T1 cancer cells; MG-002, CR-1-31B 100 nM, DXR 0.5 µg/mL; 24 h
4T1-526 mammary tumors = assay: 4T1-526 mammary fat pad tumor growth; type: in vivo, BALB/c mice
eIF4A1 [2] = target: T1, eIF4A1 (Homo sapiens, UniProt P60842); assay: Differential scanning fluorimetry of eIF4A1; type: binding; conditions: eIF4A1 8 µM, compound 15 µM, 15 µM poly (AG)8, 1 mM AMPPNP
Procedure, shortened: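 His6-eIF4A1 (E. coli BL21(DE3), Ni-NTA then Q-Sepharose) at 8 µM with 15 µM test compound or DMSO. Heated 37 to 75 °C at 1 °C/min; ΔT50 from the unfolding midpoint; n = 3 ±SD.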

eIF4A1 [3] = target: T1, eIF4A1; type: binding; conditions: for RNA template selectivity of compound-induced eIF4A1 clamping: 10 µM, poly (AG)8 vs poly (UC)8 RNA
Procedure, shortened: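 Clamping: 1 mM AMPPNP, ΔmP versus DMSO, n = 3 ±SD. Dissociation: complexes with 1 mM ATP, 30 min RT dark, then 1,000-fold excess unlabeled poly(AG)8, polarization over time; one-phase-decay half-life, 95% CI errors.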

[4] = tested on: cap-dependent (FLuc) translation; assay: In vitro translation in Krebs-2 extracts with bicistronic reporter mRNA; type: biochemical; conditions: read-out: IC50 toward inhibition of FLuc synthesis from (CAG)-FF/HCV-IRES/Ren mRNA, n = 2 ±SD
[5] = Plasma protein binding, human; type: in vitro ADME
4T1-526 cells = assay: Cell death of 4T1-526 cells; type: cell-based; conditions: 72h exposure at IC50 doses
[6] = tested on: mRNA translation in 4T1-526 cells; assay: Puromycin incorporation in 4T1-526 cells; type: cell-based; conditions: read-out: IC50 for inhibition of mRNA translation
[7] = delivered IV 1 mg/kg; cited from earlier work
[8] = Plasma protein binding, mouse; type: in vitro ADME

T1 sequence (P60842 whole entry): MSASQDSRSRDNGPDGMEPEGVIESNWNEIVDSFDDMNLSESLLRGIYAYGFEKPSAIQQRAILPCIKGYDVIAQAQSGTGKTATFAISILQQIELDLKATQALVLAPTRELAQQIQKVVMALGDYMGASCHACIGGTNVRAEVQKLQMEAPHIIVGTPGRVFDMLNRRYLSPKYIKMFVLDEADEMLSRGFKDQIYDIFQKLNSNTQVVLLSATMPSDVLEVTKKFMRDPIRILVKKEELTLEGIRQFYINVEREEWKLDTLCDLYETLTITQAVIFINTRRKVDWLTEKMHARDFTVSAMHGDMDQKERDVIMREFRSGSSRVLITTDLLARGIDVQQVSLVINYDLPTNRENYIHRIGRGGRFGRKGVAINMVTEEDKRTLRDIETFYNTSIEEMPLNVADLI

SMILES: COc1cccc2c1C(=O)c1c(O)c3c(c(O)c1C2=O)C[C@@](O)(C(=O)CO)C[C@@H]3O[C@H]1C[C@H](N)[C@H](O)[C@H](C)O1 [DXR, doxorubicin]
- cleavage of PARP [1]: cleavage of PARP was observed
- primary tumor response, monotherapy versus combination (4T1-526 mammary tumors; 0.5 mg/kg MG-002 PO, 2.5 mg/kg DXR IP, every 3 d): equally responsive

SMILES: CC(/C=C/C(C)=C/[C@@H]1Cc2nc(cs2)[C@@H](C)C[C@@H](N)CC(=O)O[C@@H](C)C/C(C)=C/C=C\C(=O)O1)=C\CN(C)C [PatA, pateamine A]
- transition midpoint temperature shift (ΔT50) (eIF4A1 [2]): 10 °C
- RNA template selectivity of compound-induced eIF4A1 clamping (eIF4A1 [3]): stabilized binding of eIF4A1 to both polypurine and polypyrimidine RNA templates

SMILES: COc1cc2c(c(OC)n1)[C@]1(O)[C@H](O)[C@H](CN(C)C)[C@@H](c3ccccc3)[C@]1(c1ccc(C#N)cc1)O2 [eFT226]
- IC50 [4]: 813 ± 91 nM
- transition midpoint temperature shift (ΔT50) (eIF4A1 [2]): 7 °C
- Plasma protein binding (% bound) Human [5]: 79.4 ± 0.3 % bound
- cell death (4T1-526 cells): Significant cell death
- tumor growth after intraperitoneal or intravenous delivery (4T1-526 mammary tumors; intraperitoneal or intravenous delivery): similarly delayed tumor growth
- IC50 [6]: ~8 nM
- RNA template selectivity of compound-induced eIF4A1 clamping (eIF4A1 [3]): discriminated between poly (AG)8 and poly (UC)8 RNA templates
- half-life of complexes, fold less than those formed with MG-002 (eIF4A1 [3]; poly (AG) RNA): approximately 2.5 fold
- T1/2 (h) [7]: 10.9^§ h
- Plasma protein binding (% bound) Mouse [8]: 73.4 ± 1.1 % bound
